These results are taken from ChEMBL document CHEMBL3769318, “The Rational Design of Selective Benzoxazepin Inhibitors of the α-Isoform of Phosphoinositide 3-Kinase Culminating in the Identification of (S)-2-((2-(1-Isopropyl-1H-1,2,4-triazol-5-yl)-5,6-dihydrobenzo[f]imidazo[1,2-d][1,4]oxazepin-9-yl)oxy)propanamide (GDC-0326)” (J Med Chem, 2016).

For data set [1], the target named is Phosphatidylinositol 4,5-bisphosphate 3-kinase catalytic subunit alpha isoform (Homo sapiens, UniProt P42336). The data set can be described thus: Inhibition of recombinant PI3K alpha (unknown origin) using PIP2 as substrate by fluorescence polarization assay. The note with it: read-out: Ki(app). (In general: Fluorescence polarisation rises when a labelled molecule tumbles more slowly, as on binding a larger partner.)

Data set [2] can be described thus: Antiproliferative activity against human MCF7-neo/Her2 cells after 3 days by luminescence plate reader method. Type of data set: functional, cell-based. The note with it: 72 h.
Data set [3] is described as follows: Antiproliferative activity against human PC3 cells after 4 days by luminescence plate reader method. Type of data set: functional, cell-based. The note with it: PC-3, 96 h.
Data set [4] in a line: Clearance in Sprague-Dawley rat at 1 mg/kg, iv. The note with it: in vivo. The data set is classed as ADME, organism-based.
The subject of data set [5] is Hepatocyte. The data set can be described thus: Drug metabolism in rat hepatocytes. Type of data set: ADME, cell-based.
For data set [6], the system named is Hepatocyte. Put plainly: Drug metabolism in human hepatocytes. The data set is classed as ADME, cell-based.
The nature of data set [7]: Plasma protein binding in CD-1 mouse at 5 uM after 4 hrs by LC-MS/MS analysis. Type of data set: ADME, cell-free. The note with it: mouse, 4 h, 5 µM. The gist of the method:
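Equilibrium dialysis of pooled plasma (n ≥ 3) spiked with compound at 5 µM total against PBS pH 7.4, 37 °C, 5% CO2, for 4 h; plasma and buffer concentrations measured by LC-MS/MS; percent unbound calculated as buffer/plasma ×100.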

Data set [8] can be described thus: Cytotoxicity against human KPL4 cells after 4 days by luminescence plate reader method. The data set is classed as functional, cell-based. The note with it: KPL4, 96 h.
A short description of data set [9]: Toxicity in SCID beige mouse xenografted with human KPL4 cells. Type of data set: organism-based. The note with it: in vivo. The gist of the method:
(§1)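 Breast cancer xenografts: MCF7-neo/HER2 grown in nude mice, KPL-4 in scid beige mice. Compound given orally once daily for 21 days at 0.78, 1.56, 3.25, 6.25 or 12.5 mg/kg in 0.5% methylcellulose/0.2% Tween-80, versus vehicle-treated mice. Tolerability judged by body weight loss, with under 10% loss as the criterion.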
For orientation: A xenograft is tissue or cells of one species grown in another, often human tumour cells in immunodeficient mice.

A short description of data set [10]: Toxicity in nude mouse xenografted with human MCF7-neo/Her2 cells. The data set is classed as organism-based. In short, it runs like this: as §1
Data set [11] is described as follows: Clearance in NCR nude mouse at 1 mg/kg, iv. Type of data set: ADME, organism-based. The note with it: in vivo.
The nature of data set [12]: Oral bioavailability in NCR nude mouse at 25 mg/kg. The data set is classed as ADME, organism-based. The note with it: in vivo.
The nature of data set [13]: animal or person. The note with it: Homo sapiens, po, 504 h, read-out: TGI.
Data set [14] is described as follows: animal or person. The note with it: Homo sapiens, KPL4, po, 504 h, read-out: TGI.
For data set [15], the species on record is Mus musculus. Put plainly: animal or person. The note with it: 1 h, read-out: INH.
In data set [16] the test system is Mus musculus. Put plainly: Volume of distribution at steady state in NCR nude mouse at 1 mg/kg, iv. The note with it: in vivo.

Chain of Phosphatidylinositol 4,5-bisphosphate 3-kinase catalytic subunit alpha isoform (P42336 whole entry, canonical isoform): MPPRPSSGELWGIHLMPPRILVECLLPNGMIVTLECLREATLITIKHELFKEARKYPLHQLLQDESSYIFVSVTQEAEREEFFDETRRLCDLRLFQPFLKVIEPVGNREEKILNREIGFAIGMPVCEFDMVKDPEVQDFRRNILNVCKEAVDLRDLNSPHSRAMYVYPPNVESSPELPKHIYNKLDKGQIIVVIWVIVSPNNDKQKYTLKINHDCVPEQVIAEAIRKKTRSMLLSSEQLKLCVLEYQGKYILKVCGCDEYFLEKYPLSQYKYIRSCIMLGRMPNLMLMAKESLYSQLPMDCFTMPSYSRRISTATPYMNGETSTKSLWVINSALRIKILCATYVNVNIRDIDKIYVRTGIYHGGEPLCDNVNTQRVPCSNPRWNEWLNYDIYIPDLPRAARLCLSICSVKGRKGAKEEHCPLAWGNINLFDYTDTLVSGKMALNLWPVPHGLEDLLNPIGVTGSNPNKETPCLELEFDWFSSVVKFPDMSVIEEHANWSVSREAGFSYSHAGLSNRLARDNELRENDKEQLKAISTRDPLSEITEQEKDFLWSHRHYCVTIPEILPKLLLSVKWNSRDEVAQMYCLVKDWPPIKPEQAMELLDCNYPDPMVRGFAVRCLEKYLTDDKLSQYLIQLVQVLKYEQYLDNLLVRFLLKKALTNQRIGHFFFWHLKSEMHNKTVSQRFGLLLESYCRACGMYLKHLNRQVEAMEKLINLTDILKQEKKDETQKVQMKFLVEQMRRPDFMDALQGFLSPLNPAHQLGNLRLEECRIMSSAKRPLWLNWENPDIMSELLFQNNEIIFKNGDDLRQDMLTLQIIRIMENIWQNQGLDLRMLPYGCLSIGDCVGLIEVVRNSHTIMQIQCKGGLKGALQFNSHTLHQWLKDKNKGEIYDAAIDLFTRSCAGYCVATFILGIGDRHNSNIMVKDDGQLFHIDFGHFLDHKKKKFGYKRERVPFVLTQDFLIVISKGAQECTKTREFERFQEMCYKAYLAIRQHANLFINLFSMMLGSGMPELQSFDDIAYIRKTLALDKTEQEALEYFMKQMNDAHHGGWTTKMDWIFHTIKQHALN

Consider `CC(C)n1ncnc1-c1cn2c(n1)-c1cnc(OCC(N)=O)cc1OCC2`, for which the Ki in data set [1] amounted to 0.9 nM.
The same measure, in the same setting: the figure for `CC(C)n1ncnc1-c1cn2c(n1)-c1cnc(N3CCC[C@@H]3C(N)=O)cc1OCC2` is 3.2 nM; for `CNC(=O)[C@@H]1CCCN1c1cc2c(cn1)-c1nc(-c3ncnn3C(C)C)cn1CCO2` it is 30 nM.
For the molecule `CC(C)n1ncnc1-c1cn2c(n1)-c1ccc(O[C@H](C)C(N)=O)cc1OCC2`, the concentration for a half-maximal effect (EC50) in data set [2] stood at 1000 nM; in [3] it was 4600 nM.
Consider `CC(C)n1ncnc1-c1cn2c(n1)-c1ccc(OCC(N)=O)cc1OCC2`, for which the Ki in [1] is 0.3 nM. The EC50 in data set [2] and in [3] was 200 nM in each case.
Regarding `CC(C)n1ncnc1-c1cn2c(n1)-c1ccc(N3CCCC[C@H]3C(N)=O)cc1OCC2`, in data set [1], the Ki is 0.3 nM. For the same molecule, the half-maximal effective concentration (EC50) in data set [2] is 30 nM; in data set [3] it was 870 nM.
`CC(C)n1ncnc1-c1cn2c(n1)-c1ccc(N3CCC[C@H]3C(N)=O)cc1OCC2`: in data set [1], the Ki is 0.03 nM. Besides, the clearance in data set [4] came to 33 mL/min/kg. The EC50 in [2] worked out at 10 nM; in data set [3] it was 150 nM.
In the case of `CC[C@H](Oc1ccc2c(c1)OCCn1cc(-c3ncnn3C(C)C)nc1-2)C(N)=O`, the Ki in [1] was 0.5 nM. Moreover, the EC50 was found to be 200 nM in [2] and 2900 nM in data set [3].
As to `CC(C)n1ncnc1-c1cn2c(n1)-c1cnc(N3CCC[C@H]3C(N)=O)cc1OCC2`, the Drug metabolism entry in [5] and in [6] was “metabolite_notdetected” throughout. Further, the Ki in [1] worked out at 0.1 nM. This molecule also registered a clearance in data set [4] of 83 mL/min/kg.
Take `COc1cc2c(cn1)-c1nc(-c3ncnn3C(C)C)cn1CCO2`: the Ki in data set [1] is 3.6 nM.
Still for that read-out and setting: the figure for `CC(C)n1ncnc1-c1cn2c(n1)-c1cnc(N(C)CC(N)=O)cc1OCC2` is 0.2 nM; for `CC(C)n1ncnc1-c1cn2c(n1)-c1cnc(N)cc1OCC2` it is 1.2 nM.
In the case of `CC(C)n1ncnc1-c1cn2c(n1)-c1cnc(O[C@@H](C)C(N)=O)cc1OCC2`, in [1], the Ki was found to be 1 nM. Further, the clearance in data set [4] was determined as 62 mL/min/kg.
For `Cc1nc(-c2cn3c(n2)-c2ccc(-c4cnn(C(C)(C)C(N)=O)c4)cc2OCC3)n(C(C)C)n1` [TASELISIB], in data set [7], the PPB turned out to be 97.5%. In addition, the concentration giving a half-maximal response (EC50) in [8] turned out to be 10 nM; in [2] it was 30 nM. The MTD in [9] and in data set [10] was 25 mg/kg in each case. Also, the clearance in [11] stood at 3 mL/min/kg. In addition, the bioavailability in data set [12] came to 100%. Also, the inhibition in vivo at 25 mg/kg in data set [13] stood at 116%; in data set [14], 125%; in [15] it was 74%. Moreover, the Vdss in data set [16] is 0.3 L/kg.
Turning to `CC(C)n1ncnc1-c1cn2c(n1)-c1cnc(N3CCCC3)cc1OCC2`, the Ki in data set [1] turned out to be 1.3 nM. In data set [4], this molecule gave a clearance of 125 mL/min/kg.
Turning to `CC(C)n1ncnc1-c1cn2c(n1)-c1cnc(OC(C)(C)C(N)=O)cc1OCC2`, the Ki in data set [1] was 3.1 nM.
Consider `CC(C)n1ncnc1-c1cn2c(n1)-c1ccc(N3CC[C@H]3C(N)=O)cc1OCC2`, for which, in [1], the Ki stood at 0.1 nM. Also, the EC50 was 50 nM in data set [2] and 230 nM in data set [3].
As to `COC(=O)Nc1ccc2c(c1)OCCc1cc(-c3nncn3-c3ccccc3Cl)sc1-2`, the Ki in data set [1] stood at 1 nM.

What is called EC50 is the concentration needed to bring the measured effect to its halfway point. Usually clearance stands for the volume of plasma or blood freed of the substance per unit of time. Read a low clearance as a low capacity for elimination. A word on the bioavailability: it is the share of a dose that reaches the circulation, judged against a reference dose that is usually intravenous. A higher bioavailability goes with much systemic uptake. Broadly, the Vdss is a proportionality between amount in the body and measured concentration, not a real space.
